From ChEMBL document CHEMBL1131930, “Synthetic [5,5] trans-fused indane lactones as inhibitors of thrombin” (Bioorg Med Chem Lett, 1999)
pIC50: −log10 of the molar value.

What was measured:
[1] = Activated partial thromboplastin time (APTT) 2x control using human plasma; format: functional
Outline: (§1)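 Human plasma clotting; test compound added with a preincubation step before APTT measurement. The value is the compound concentration required to double the activated partial thromboplastin time. Lines with no significant effect were tested up to 100 µM.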

Prothrombin [2] = target: T1, Prothrombin (Homo sapiens, UniProt P00734)
[3] = Selectivity was determined
[4] = target: Serine protease 1 (Homo sapiens) (UniProt P07477); test: Inhibitory activity against protease trypsin was determined
Sequence of Serine protease 1 (Homo sapiens) (P07477 whole entry): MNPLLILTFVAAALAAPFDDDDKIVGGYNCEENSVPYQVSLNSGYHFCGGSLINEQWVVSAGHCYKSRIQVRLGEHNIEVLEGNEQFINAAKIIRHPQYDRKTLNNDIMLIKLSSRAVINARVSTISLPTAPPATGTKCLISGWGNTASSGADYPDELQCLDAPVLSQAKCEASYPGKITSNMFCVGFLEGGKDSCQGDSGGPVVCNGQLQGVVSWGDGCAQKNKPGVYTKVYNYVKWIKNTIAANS

Homo sapiens = species on record: Homo sapiens; test: Activated partial thromboplastin time (APTT) 2x control using human plasma; NE=no significant effect at 100 uM; format: functional, cell-free; outline: as §1
Prothrombin [5] = target: T1, Prothrombin; test: Inhibitory activity against human thrombin was determined

Row | K obs / 1 (Prothrombin [2]) [M⁻¹ s⁻¹] | Selectivity [3] | K obs / 1 [4] [M⁻¹ s⁻¹] | pIC50 (Prothrombin [5]) | Compound | APTT [1] [µM] | APTT (Homo sapiens)
1 | – | – | – | – | NC(N)=NCCC[C@H](NC(=O)[C@@H]1CCCN1C(=O)[C@H](N)Cc1ccccc1)C(=O)CCl | 1.8 | –
2 | 490000 | – | – | – | N=C(N)CCCCC1C(=O)O[C@H]2Cc3ccc(-c4ccccc4)cc3[C@H]12 (some centres undefined) | 60 | –
3 | 1.6e+07 | – | – | – | NC(N)=NCCC[C@H](NC(=O)[C@H]1CCCN1C(=O)[C@H](N)Cc1ccccc1)C(=O)CCl | – | –
4 | 33000 | – | – | – | N=C(N)CCCCC1C(=O)O[C@H]2Cc3cc(-c4ccc(O)cc4)ccc3[C@H]12 (some centres undefined) | 27 | –
5 | 96000 | 2.7 | 36000 | – | COc1cccc(-c2ccc3c(c2)C[C@@H]2OC(=O)C(CCCCC(=N)N)[C@@H]32)c1 (some centres undefined) | 25 | –
6 | 3.8e+06 | 35 | 110000 | – | N=C(N)CCCCC1C(=O)O[C@H]2Cc3ccc(-c4cccc(-c5ccccc5)c4)cc3[C@H]12 (some centres undefined) | 85 | –
7 | 420000 | 1.9 | 220000 | – | CCN(CC)C(=O)c1cccc(-c2ccc3c(c2)C[C@@H]2OC(=O)C(CCCCC(=N)N)[C@@H]32)c1 (some centres undefined) | 4 | –
8 | – | – | – | – | C/N=C(/N)CCCC[C@H]1C(=O)O[C@H]2Cc3ccc(-c4ccc(O)cc4)cc3[C@@H]21 | – | No effect
9 | – | – | – | 6.22 | N=C(N)CCC[C@H]1C(=O)O[C@H]2Cc3ccccc3[C@@H]21 | – | –
10 | 4200 | – | – | 7.11 | N=C(N)CCCCC1C(=O)O[C@H]2Cc3ccccc3[C@H]12 (some centres undefined) | 100 | –
11 | 48000 | 2.4 | 20000 | – | N=C(N)CCCCC1C(=O)O[C@H]2Cc3cc(-c4ccccc4)ccc3[C@H]12 (some centres undefined) | 50 | –
12 | – | – | – | 5.80 | CNC(=N)CCCC[C@H]1C(=O)O[C@H]2Cc3ccc(-c4ccc(O)cc4)cc3[C@@H]21 | – | –
13 | 1.1e+07 | 55 | 200000 | – | CCN(CC)C(=O)c1cccc(-c2ccc3c(c2)[C@@H]2C(CCCCC(=N)N)C(=O)O[C@H]2C3)c1 (some centres undefined) | 40 | –
14 | – | – | – | 5.74 | COc1cccc(-c2ccc3c(c2)C[C@@H]2OC(=O)C(C)(CCCCC(=N)N)[C@@H]32)c1 (some centres undefined) | – | No effect
15 | 160000 | – | – | – | N=C(N)CCCCC1C(=O)O[C@H]2Cc3cc(-c4cccc(-c5ccccc5)c4)ccc3[C@H]12 (some centres undefined) | – | No effect
16 | 270000 | – | – | 8.05 | N=C(N)CCCCC1C(=O)O[C@H]2Cc3ccc(-c4ccc(O)cc4)cc3[C@H]12 (some centres undefined) | 42 | –
